According to ChEMBL document CHEMBL1144182, “Antimicrobial and cytotoxic arylazoenamines. Part III: antiviral activity of selected classes of arylazoenamines” (Bioorg Med Chem, 2008):
Activity calls are given as the source filed them. How the calls were made is not given here.

Columns and labels:
[1] = Cytotoxicity against mock-infected MDBK cells assessed as reduction in cell viability after 96 hrs by MTT assay; type: cell-based, Bos taurus; conditions: cattle
Procedure, shortened: (§1)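 Cytotoxicity run in parallel with the antiviral assays. MDBK seeded at 6 × 10^5 and BHK at 1 × 10^6 cells/mL in maintenance medium with or without serial compound dilutions. Incubated 48–96 h at 37 °C, 5% CO2, then viability read by MTT. CC50 is the concentration reducing mock-infected cell viability by 50%.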

[2] = Cytotoxicity against mock-infected human MT4 cells assessed as reduction in cell viability after 96 hrs by MTT assay; type: cell-based
Procedure, shortened: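 Exponentially growing MT-4 cells seeded at 1 × 10^5 cells/mL in RPMI-1640 with 10% FCS, penicillin and streptomycin, with or without serial compound dilutions. Incubated at 37 °C, 5% CO2; viability read by MTT after 96 h. CC50 is the concentration reducing mock-infected cell viability by 50%.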

[3] = test system: Respiratory syncytial virus; assay: Antiviral activity against RSV infected in Vero76 cells assessed as reduction in virus plaque formation after 4 days by MTT assay; type: functional, organism-based; conditions: human respiratory syncytial virus, Vero 76, 96 h
[4] = test system: Human immunodeficiency virus 1; assay: Antiviral activity against HIV1 infected in MT4 cells assessed as virus-induced cytopathogenicity after 4 days; type: functional, organism-based
[5] = Cytotoxicity against mock-infected BHK cells assessed as reduction in cell viability after 96 hrs by MTT assay; type: cell-based, Mesocricetus auratus; conditions: hamster; procedure, shortened: as §1
[6] = test system: Poliovirus 1; assay: Antiviral activity against Sb1 virus infected in Vero76 cells assessed as reduction in virus plaque formation after 4 days by MTT assay; type: functional, organism-based; conditions: Enterovirus C, Sabin, Vero 76, 96 h
[7] = test system: Bovine viral diarrhea virus 1; assay: Antiviral activity against BVDV infected in MDBK cells assessed as protection against virus-induced cytopathogenicity after 4 days by MTT assay; type: functional, organism-based; conditions: Bovine viral diarrhea virus isolates and strains, 96 h
Procedure, shortened: (§2)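 MDBK (BVDV) or BHK-21 (YFV) cells were seeded at 3 × 10^4 or 5 × 10^4 cells/well respectively and grown overnight to confluent monolayers at 37 °C in 5% CO2. Monolayers were infected at m.o.i. 0.01 in serum-free medium. After 1 h, MEM Earle's with 1% FCS was added, with or without serial compound dilutions. After 3–4 days at 37 °C, viability was read by MTT. EC50 was taken as 50% protection from virus-induced cytopathogenicity.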

[8] = test system: Vesicular stomatitis virus; assay: Antiviral activity against VSV infected in Vero76 cells assessed as reduction in virus plaque formation after 4 days by MTT assay; type: functional, organism-based; conditions: Vero 76
[9] = test system: Coxsackievirus B2; assay: Antiviral activity against CVB2 infected in Vero76 cells assessed as reduction in virus plaque formation after 4 days by MTT assay; type: functional, organism-based; conditions: Enterovirus B, Vero 76, 96 h
[10] = test system: Yellow fever virus; assay: Antiviral activity against YFV infected in BHK21 cells assessed as protection against virus-induced cytopathogenicity after 4 days by MTT assay; type: functional, organism-based; conditions: BHK-21, 96 h; procedure, shortened: as §2
[11] = test system: Vaccinia virus; assay: Antiviral activity against VV infected in Vero76 cells assessed as reduction in virus plaque formation after 4 days by MTT assay; type: functional, organism-based; conditions: Orthopoxvirus vaccinia; Vero 76
[12] = Cytotoxicity against mock-infected african green monkey Vero76 cells assessed as reduction in cell viability after 96 hrs by MTT assay; type: cell-based, Vero; conditions: chlorocebus sabaeus

| Structure (SMILES) | CC50 at 96 h [1] | CC50 at 96 h [2] | EC50 [3] | Activity [4] | CC50 at 96 h [5] | EC50 [6] | EC50 [7] | Activity [8] | EC50 [9] | EC50 [10] | Activity [11] | CC50 at 96 h [12] |
| --- | --- | --- | --- | --- | --- | --- | --- | --- | --- | --- | --- | --- |
| CN1C=C(/N=N/c2ccc(Br)c(C(F)(F)F)c2)CCC1 | > 100 µM | 50 µM | > 80 µM | inactive | > 100 µM | > 80 µM | 40 µM | inactive | 40 µM | > 100 µM | inactive | 80 µM |
| CN1CCC/C1=C\N=N\c1cc(C(F)(F)F)cc(C(F)(F)F)c1 | 36 µM | 2 µM | > 93 µM | inactive | 48 µM | > 93 µM | > 36 µM | inactive | > 93 µM | > 48 µM | inactive | 93 µM |
| Fc1ccc(N2CCN(/C=C/N=N/c3ccccc3)CC2)cc1 | 13 µM | 17 µM | 9 µM | inactive | 50 µM | > 35 µM | > 13 µM | inactive | 5 µM | 20 µM | inactive | 35 µM |
| CN1CCC/C1=C\N=N\c1ccccc1 | > 100 µM | > 100 µM | 20 µM | inactive | > 100 µM | > 82 µM | 10 µM | inactive | 19 µM | > 100 µM | inactive | 82 µM |
| CC(=O)c1ccc(N2CCN(/C=C/N=N/c3ccccc3)CC2)cc1 | 8 µM | 21 µM | 0.9 µM | inactive | 49 µM | > 11 µM | > 8 µM | inactive | > 11 µM | > 49 µM | inactive | 11 µM |
| CN1CCC/C1=C\N=N\c1ccc(Cl)cc1 | 85 µM | > 100 µM | 20 µM | inactive | 55 µM | > 92 µM | 21 µM | inactive | 24 µM | > 55 µM | inactive | 92 µM |
| CCOC(=O)N1CCN(/C=C/N=N/c2ccccc2)CC1 | 13 µM | 17 µM | 4 µM | inactive | > 100 µM | > 30 µM | > 13 µM | inactive | 12 µM | > 100 µM | inactive | 30 µM |
| CN1C=C(/N=N/c2ccc(Cl)c([N+](=O)[O-])c2)CCC1 | 61 µM | 71 µM | > 100 µM | inactive | > 100 µM | > 100 µM | > 61 µM | inactive | > 100 µM | > 100 µM | inactive | > 100 µM |
| CN1C=C(/N=N/c2cccc(C(F)(F)F)c2)CCC1 | > 100 µM | > 100 µM | > 100 µM | inactive | > 100 µM | > 100 µM | 90 µM | inactive | > 100 µM | > 100 µM | inactive | > 100 µM |
| CN1CCC/C1=C\N=N\c1c(F)c(F)c(F)c(F)c1F | > 100 µM | 8 µM | 75 µM | inactive | > 100 µM | > 100 µM | > 100 µM | inactive | > 100 µM | > 100 µM | inactive | > 100 µM |
